Results published in PubChem BioAssay AID651654 (Broad Institute, 2012).
Screen size: about 360,000 compounds; about 740 (0.21%) were called active.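 The calls were made as follows: active = mean lysis activity across replicates of at least 80%, whatever share of replicates individually reach that level; inactive = mean lysis activity below 80%.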 For the sample, actives were picked, then their nearest neighbours and some compounds at random.

test: fungicidal lysis via adenylate kinase leakage – AK release luminescence, single concentration, primary screen (AID 651654); conditions: C. neoformans lysis, 4 h, at 15 µM, active compounds read high, normalised: neutral wells 0, clomiphene wells 100
Summary of the method: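 Test system: log-phase Cryptococcus neoformans yeast cells. Input: 5 × 10^6 yeast cells/mL. Medium: fresh YPD growth medium. Doses: single dose. Incubation: static 4 h at 37 °C with compound, 1 h detection. Measured by: luminescent adenylate kinase detection reagent. Read-out: signal increase indicating cell lysis. Benchmarks: Clomiphene.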

Compound | lysis activity
CNC[C@H]1Oc2cc(C#Cc3ccccn3)ccc2S(=O)(=O)N([C@H](C)CO)C[C@@H]1C | -3.09% (inactive)
CCCN(C)C[C@@H]1OCCCC[C@H](C)Oc2ccc(NS(=O)(=O)c3ccc(C)cc3)cc2C(=O)N([C@H](C)CO)C[C@@H]1C | 98.4% (active)
CCC(=O)Nc1ccc2c(c1)C(=O)N(C)C[C@H](OC)[C@H](C)CN(Cc1ccccc1F)[C@H](C)CO2 | 3.58% (inactive)
O=C(c1ccccc1)N1CC[C@H]2[C@H](CO)Nc3ccc(-c4ccc(F)cc4)cc3[C@H]21 | 21.5% (inactive)
COCC(=O)Nc1ccc2c(c1)[C@H]1C[C@H](CC(=O)OC)O[C@@H](CO)[C@H]1O2 | -5.98% (inactive)
Cc1ccc(S(=O)(=O)Nc2ccc3c(c2)C(=O)N([C@H](C)CO)C[C@@H](C)[C@@H](CN(C)S(C)(=O)=O)OCCCC[C@@H](C)O3)cc1 | -3.44% (inactive)
Cc1noc(C)c1S(=O)(=O)Nc1ccc2c(c1)CC(=O)N([C@@H](C)CO)C[C@H](C)[C@@H](CN(C)S(=O)(=O)c1cn(C)cn1)O2 | 117% (active)
C[C@@H]1CN([C@@H](C)CO)C(=O)Cc2cc(NC(=O)NC3CCCCC3)ccc2O[C@H]1CN(C)C(=O)Nc1ccc(C(F)(F)F)cc1 | 51.4% (inactive)
CN1CCN(C(=O)c2cc3c(c(-c4cccc(-c5ccc(C(=O)N(C)C)cc5)c4)n2)[C@@H](CCO)N([S@](=O)C(C)(C)C)C3)CC1 | -8.88% (inactive)
COCC(=O)Nc1ccc2c(c1)OC[C@H](C)N(C(=O)Cc1ccccn1)C[C@H](C)[C@@H](OC)CN(C)C2=O | 6.59% (inactive)
C[C@@H]1CN([C@H](C)CO)C(=O)c2cc(NS(=O)(=O)c3cn(C)cn3)ccc2O[C@@H](C)CCCCO[C@H]1CN(C)C | 109% (active)
CCCNC(=O)[C@@H]1[C@@H](CO)[C@@H]2Cn3c(cccc3=O)[C@H]1N2C(=O)Nc1cc(F)ccc1F | 92.3% (active)
COc1ccccc1-c1ccc2n(c1=O)C[C@@H]1[C@@H](CO)[C@H](C(=O)NCc3ccccc3Cl)N[C@H]21 | -0.428% (inactive)
C[C@H]1CN([C@@H](C)CO)C(=O)c2cccc(NC(=O)C3CCOCC3)c2O[C@@H]1CN(C)C | -5.09% (inactive)
C[C@@H]1CN([C@@H](C)CO)C(=O)c2cc(NS(=O)(=O)c3cn(C)cn3)ccc2O[C@@H](C)CCCCO[C@H]1CN(C)S(=O)(=O)c1cn(C)cn1 | 1.43% (inactive)
COc1cccc(S(=O)(=O)Nc2ccc3c(c2)[C@H]2C[C@H](CC(=O)N4CCCCC4)O[C@@H](CO)[C@H]2O3)c1 | -2.67% (inactive)
CNC(=O)C[C@H]1CC[C@H]2[C@H](COc3ccc(NC(=O)c4cc(C)on4)cc3C(=O)N2C)O1 | 83.7% (active)
O=C(N[C@H]1CC[C@@H](CCNS(=O)(=O)c2ccccc2)O[C@H]1CO)c1cccnc1 | -5.13% (inactive)
Cc1ccc(S(=O)(=O)N(C)C[C@H]2OCc3ccccc3-c3ccccc3C(=O)N([C@@H](C)CO)C[C@@H]2C)cc1 | -0.134% (inactive)

Compound | lysis activity
CCNC(=O)C[C@@H]1CC[C@H]2[C@@H](COc3ccc(NC(=O)Cc4cccs4)cc3C(=O)N2C)O1 | -1.39% (inactive)
O=C(C[C@@H]1C[C@@H]2c3cc(NS(=O)(=O)c4ccc(F)cc4)ccc3O[C@@H]2[C@@H](CO)O1)NCc1ccncc1 | -3.62% (inactive)
COc1cccc(S(=O)(=O)Nc2ccc3c(c2)[C@@H]2C[C@H](CC(=O)NC4CCCCC4)O[C@H](CO)[C@@H]2O3)c1 | 116% (active)
COc1cccc(S(=O)(=O)Nc2ccc3c(c2)[C@@H]2C[C@@H](CC(=O)NC4CCCCC4)O[C@H](CO)[C@@H]2O3)c1 | 2.9% (inactive)
C[C@H](CO)N1C[C@H](C)[C@@H](CN(C)Cc2ccc(Oc3ccccc3)cc2)Oc2cc(-c3ccncc3)ccc2S1(=O)=O | -0.269% (inactive)
C/C=C/c1ccc2c(c1)O[C@@H](CN(C)C(=O)NC1CCCC1)[C@@H](C)CN([C@H](C)CO)S2(=O)=O | -13.9% (inactive)
C[C@H](NC(=O)C[C@@H]1C=C[C@H](NC(=O)CN2CCOCC2)[C@H](CO)O1)c1ccccc1 | 131% (active)
Cc1noc(C)c1S(=O)(=O)Nc1ccc2c(c1)CC(=O)N([C@H](C)CO)C[C@H](C)[C@H](CN(C)S(=O)(=O)c1cn(C)cn1)O2 | -4.65% (inactive)
C[C@H](CO)N1C[C@H](C)[C@H](CN(C)C)Oc2c(NC(=O)C3CCOCC3)cccc2C1=O | -4.63% (inactive)
C[C@@H]1CN([C@H](C)CO)C(=O)Cc2cc(NC(=O)Nc3cccc4ccccc34)ccc2O[C@@H]1CN(C)Cc1ccc(C(=O)O)cc1 | 105% (active)
COc1ccc(NC(=O)N(C)C[C@@H]2OCCCC[C@@H](C)Oc3ccc(NS(=O)(=O)c4c(C)noc4C)cc3C(=O)N([C@H](C)CO)C[C@@H]2C)cc1 | -3% (inactive)
C/C=C/c1ccc2c(c1)O[C@H](CN(C)C(=O)Nc1ccc(OC)cc1)[C@@H](C)CN([C@H](C)CO)S2(=O)=O | -3.44% (inactive)
COc1cccc(S(=O)(=O)N2C[C@@H](O)COC[C@@H]3O[C@H](CC(=O)N4CCN(C)CC4)CC[C@H]32)c1 | 86.2% (active)
COc1ccccc1CNC(=O)C[C@H]1CC[C@@H]2[C@H](COC[C@H](O)CN2Cc2ccccc2)O1 | -1.1% (inactive)
COc1ccc(S(=O)(=O)Nc2ccc3c(c2)C(=O)N([C@@H](C)CO)C[C@H](C)[C@@H](CN(C)C(=O)Nc2ccc4c(c2)OCO4)OCCCC[C@@H](C)O3)cc1 | 49.4% (inactive)
O=C(C[C@H]1C=C[C@H](NS(=O)(=O)c2ccc(F)cc2)[C@H](CO)O1)NCc1ccncn1 | -3.14% (inactive)
O=C(Nc1ccc(F)cc1)N1C[C@H]2[C@@H](c3ccccc31)[C@@H](CO)N2Cc1cocn1 | 94.8% (active)
Cc1ccc(OCC(=O)Nc2ccc(C(=O)O)cc2NC(=O)COc2ccc(C)c(C)c2)cc1C | -1.83% (inactive)
